# Source: PubChem BioAssay (Broad Institute)
# GASC1 inh: inhibitors of human demethylase GASC-1 KDM4C | inhibition, % at 12.5 µM | GST-KDM4C 2-372, H3K9me3 peptide, LANCE TR-FRET | 96,000 compounds, 0.15% hits;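 active means mean replicate inhibition above about 25%, with at least 55% of replicates also reaching it, limit read from the data, passing the limit was not always enough; inconclusive means only one of those two conditions met; inactive means neither condition met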
#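 Assay system: GST-GASC-1 enzyme fragment 2-372 | Amount: 10 nM enzyme | Medium: HEPES buffer, pH 7.5, plus ascorbate | Reagent: H3K9me3 peptide substrate, Fe(II), 2-oxoglutarate | Doses: Single-point compound screen | Incubation: 30 min demethylation and 1 h detection at room temperature | Measured by: LANCE TR-FRET, excitation 340 nm, emissions 618 and 671 nm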
# IDH1 R132H inh: IDH1 R132H (human) inhibition; O75874; IDH1 R132H reductase, diaphorase/resazurin fluorescence, 60 min; inhibition, % at 10 µM; 70,000 compounds, 0.18% hits; in the data active means inhibition above about 34%; inconclusive means no clear call, values can overlap the other calls; inactive means below about 11%
# Target sequence (O75874 whole entry R132H): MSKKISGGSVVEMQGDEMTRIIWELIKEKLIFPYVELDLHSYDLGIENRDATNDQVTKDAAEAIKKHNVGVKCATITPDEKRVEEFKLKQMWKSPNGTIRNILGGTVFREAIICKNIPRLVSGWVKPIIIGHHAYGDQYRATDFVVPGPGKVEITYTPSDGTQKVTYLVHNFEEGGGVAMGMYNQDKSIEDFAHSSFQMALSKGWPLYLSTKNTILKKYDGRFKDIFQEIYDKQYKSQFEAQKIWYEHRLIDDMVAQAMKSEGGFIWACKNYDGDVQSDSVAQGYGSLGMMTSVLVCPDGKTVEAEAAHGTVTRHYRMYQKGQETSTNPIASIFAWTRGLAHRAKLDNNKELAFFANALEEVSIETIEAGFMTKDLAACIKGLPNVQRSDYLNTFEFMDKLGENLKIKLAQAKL
# T cruzi growth-1: T. cruzi proliferation inhibition. T. cruzi beta-gal in NIH3T3, GalScreen luminescence, 90 h. inhibition, % at 8.34 µM. 77,000 compounds, 5.9% hits. AID 624255;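 active means mean inhibition above about 93%, with at least 55% of replicates each passing it, limit read from the data, passing the limit was not always enough; inconclusive means only one of those two conditions holds; inactive means neither condition holds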
# T cruzi growth-2: inhibitors of T. cruzi proliferation. shares compounds with T cruzi growth-1. T. cruzi beta-gal in NIH3T3, GalScreen luminescence, 90 h. inhibition, % at 8.35 µM. 5,600 compounds, 72% hits;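 active means mean replicate inhibition above about 95% and at least 55% of replicates individually reaching it, limit read from the data; inconclusive means only one of the two criteria is met; inactive means neither criterion is met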
# T cruzi growth-3: blocks T. cruzi growth in NIH3T3 host cells; T. cruzi beta-gal in NIH3T3, GalScreen luminescence, 90 h; AID 651740; shares compounds with T cruzi growth-1; 5,600 compounds, 21% hits; inhibition, % at 2.09 µM;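 active means mean inhibition above about 95%, with at least 55% of replicates also reaching it, limit read from the data; inconclusive means meets just one of the two conditions; inactive means meets neither condition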
# 3T3 cytotox: NIH/3T3 (mouse) viability loss | shares compounds with T cruzi growth-1 | NIH/3T3 viability, CellTiter-Glo ATP luminescence, 90 h | cytotoxicity (signal decrease), % at 8.35 µM | 5,600 compounds, 14% hits | AID 651742;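 active means mean signal decrease across replicates above about 35% based on untreated-well scatter, with enough replicates individually passing, limit read from the data; inconclusive means no rule stated though some were filed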
# 3T3 cytotox 2: cytotoxicity in mouse NIH/3T3 fibroblasts; shares compounds with T cruzi growth-1; inhibition, % at 24.9 µM; NIH/3T3 viability, CellTiter-Glo ATP luminescence, 90 h; 5,600 compounds, 56% hits; AID 651744;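 active means mean loss of cell viability signal at or above a set limit, and enough replicates individually reaching it; inconclusive means meets only the mean limit or only the replicate share; inactive means meets neither condition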
# Numbers stand for hits; 0 = inactive; ? = inconclusive; - = no result shown. Many of the other results were omitted from the sample, so hits are more common in it than they were.
SMILES,GASC1 inh,IDH1 R132H inh,T cruzi growth-1,T cruzi growth-2,T cruzi growth-3,3T3 cytotox,3T3 cytotox 2
CCCNC(=O)N[C@@H]1C=C[C@H](CC(=O)NC2CCCCC2)O[C@@H]1CO,0,0,0,-,-,-,-
O=C(c1ccc(F)cc1)N1CCCCN2[C@@H](CO)[C@@H](c3ccc(C#CC4(O)CCCC4)cc3)[C@@H]2C1,0,-,?,0,0,0,0
COC(=O)c1ccccc1NC(=O)Cn1nnc(-c2ccc(SC)cc2)n1,-,0,-,-,-,-,-
CCC(=O)N(C)C[C@H]1Oc2cc(C#CCC3CCCC3)ccc2S(=O)(=O)N([C@H](C)CO)C[C@H]1C,0,0,115.6,97.5,0,44.1,103.1
Cc1ccc(F)cc1NC(=O)CSc1nnnn1-c1ccccc1,-,0,-,-,-,-,-
C[C@H](CO)N1C[C@H](C)[C@H](CN(C)C(=O)NC2CCCCC2)Oc2cc(C#Cc3ccc(F)cc3)ccc2S1(=O)=O,0,0,0,-,-,-,-
Cc1cccc(S(=O)(=O)N2CCCCN3[C@H](CO)[C@H](c4ccc(C#C[C@H](C)O)cc4)[C@H]3C2)c1,0,-,106,?,0,0,41
COc1cccc(C#Cc2ccc3c(c2)O[C@H](CN(C)C(C)=O)[C@@H](C)CN([C@H](C)CO)S3(=O)=O)c1,0,0,?,105.4,0,0,35.3
O=C(Nc1ccccc1)NC1CC(C(=O)O)Nc2cc(Cl)cc(Cl)c21 (stereo unspecified),-,0,-,-,-,-,-
C[C@@H]1CN([C@@H](C)CO)C(=O)c2cc(NS(=O)(=O)c3ccc(Cl)cc3)ccc2O[C@@H](C)CCCCO[C@H]1CN(C)Cc1ccc(C(F)(F)F)cc1,0,0,?,0,113,104,106
C[C@@H]1CN([C@H](C)CO)C(=O)c2cccc(NC(=O)Nc3ccc(F)cc3)c2O[C@H]1CN(C)Cc1ccc(Oc2ccccc2)cc1,0,-,115,101,0,0,46
CC(=O)Nc1ccccc1SCC(=O)Nc1ccc(C)cc1,-,0,-,-,-,-,-
C[C@@H]1CN([C@H](C)CO)C(=O)c2cc(NC(=O)Nc3ccc(F)cc3)ccc2O[C@@H](C)CCCCO[C@H]1CN(C)S(=O)(=O)c1ccc(Cl)cc1,-,0,0,-,-,-,-
O=C(Nc1ccc(-c2ccccc2)cc1)[C@@H]1[C@@H](CO)[C@@H]2Cn3c(cccc3=O)[C@@H]2N1CC1CCCCC1,0,-,?,?,105,0,104
O=C(NCCc1c[nH]c2ccccc12)Nc1ccc(Cl)c(Cl)c1,-,0,-,-,-,-,-
CC(C)C#Cc1ccc([C@@H]2[C@@H](CO)N3CCCCN(S(=O)(=O)Cc4ccccc4)C[C@@H]23)cc1,0,-,101,105,0,37,104
COc1ccccc1-c1ccc([C@H]2[C@@H](C#N)N(C(=O)C3CC3)[C@H]2CO)cc1,0,-,98.9,0,0,0,0
COc1ccccc1-c1ccc([C@H]2[C@H](C#N)N(C(=O)C3CC3)[C@H]2CO)cc1,0,-,105.2,0,0,0,?
O=C(C[C@H]1CC[C@H]2[C@@H](COC[C@@H](O)CN2S(=O)(=O)c2cccc(Cl)c2)O1)Nc1ccccc1,0,-,0,-,-,-,-
CC(C)C(=O)Nc1ccc2c(c1)C(=O)N(C)[C@@H]1CC[C@@H](CC(=O)NCc3ccc(F)cc3)O[C@H]1CO2,0,-,0,-,-,-,-
Cc1ccc(C2SCC(C(=O)O)N2C(=O)c2cccc(Cl)c2)cc1 (stereo unspecified),-,0,-,-,-,-,-
C[C@H]1CN([C@@H](C)CO)C(=O)c2cc(C3=CCCC3)cnc2O[C@H]1CN(C)Cc1cccc(F)c1,0,0,0,-,-,-,-
C[C@H]1CN([C@@H](C)CO)S(=O)(=O)c2ccc(C#CC3CC3)cc2O[C@@H]1CN(C)C(=O)c1ccccc1,0,0,99,101,0,0,?
O=C(O)c1ccc2c(c1)C1C3CCC(C3)C1C(c1ccccc1)N2 (stereo unspecified),-,0,-,-,-,-,-
Cc1ccc(-c2csc3nnc(SCC(=O)c4ccc(Cl)c(Cl)c4)n23)cc1,-,0,-,-,-,-,-
O=C(CCC1COc2ccccc2O1)Nc1ncc(C(F)(F)F)cc1Cl (stereo unspecified),-,0,-,-,-,-,-
C[C@H]1CN([C@@H](C)CO)S(=O)(=O)c2ccc(-c3ccccc3)cc2O[C@H]1CN(C)Cc1cccnc1,0,-,0,-,-,-,-
